Data on five compounds can be found in paper PMC8800165 (Antiviral Research, 2022).

In general, CC50 refers to the concentration at which the toxic effect on the cells reaches its halfway point. A word on the EC50: it is the concentration at which the effect is half-maximal.

“And” between values parts separate entries of the source, which are not always exact repeats. Equal values may be shown once. Read-outs that look alike come from different tables or passages of the source. A value given as a limit tells only on which side of the number the result lay.

Data set [1] deals with T1, SARS-CoV-2 RdRp (Severe acute respiratory syndrome coronavirus 2, UniProt P0DTD1). As to the kind of experiment: Bio layer interferometry binding assay. Particulars: data not shown. A general note: In BLI a coated tip is dipped into the sample, and binding shifts an interference pattern.
In data set [2] the target is T1, SARS-CoV-2 RdRp. Put plainly: CoV-Gluc plus- and minus-strand RNA by real-time qRT-PCR. The data set is classed as cell-based. Particulars: HEK293T, 2 μM or 10 μM, 24 h.
Data set [3] has as its target T1, SARS-CoV-2 RdRp. Particulars: for inhibition ratio against SARS-CoV-2 RdRp: 10 μM, library screen; for TI (CC50/EC50): CC50 HEK293T / RdRp EC50.
The next data set concerns HEK293T cells. Put plainly: cell toxicity assay, CCK-8 kit. The format is cell-based. Conditions: HEK293T, 24 h, CCK-8. The method in brief: (§1)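 HEK293T cells (DMEM, 10% FBS) seeded one day before treatment. Test compound added in […] for 24 h. CCK-8 (WST-8) reagent then added for 60 min at 37 °C, 5% CO2, and A450 read. CC50 derived from viability relative to DMSO-treated cells.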
On the technique in general: Tetrazolium assays rely on reduction of a dye to a coloured formazan, in cell work by metabolically active cells.

A further data set deals with HCoV-OC43. As to the kind of experiment: anti-coronavirus CPE inhibition assay. The format is cell-based. Conditions: read-out: EC50 HCoV-OC43 (CPE inhibition). The procedure, abridged:
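HCT-8 cells (DMEM, 10% heat-inactivated FBS) seeded at 2 × 10^4/well for 24 h. Infected with HCoV-OC43 strain VR-1558 at MOI 0.1 in 2% FBS medium; two-fold serial dilutions of test compound (0.195–50 μM) added 1 h post-infection. Incubated 5 days at 33 °C, then MTS 3 h at 37 °C, A490. Means ± SD, three independent experiments.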

For the next data set, the system named is LLC-MK2 cells. As to the kind of experiment: toxicity after incubation for 5 days in LLC-MK2 cells. The data set is classed as cell-based. Conditions: read-out: Toxicity CC50 LLC-MK2.
Data set [4] has as its target SARS-CoV-2 RdRp in the presence of nsp14 and nsp10 (Severe acute respiratory syndrome coronavirus 2, UniProt P0DTD1). As to the kind of experiment: cell-based CoV-RdRp-Gluc system with nsp10/nsp14 proofreading function. Conditions: EC50 with nsp14/nsp10 over EC50 without.
The next data set has as its system HCoV-NL63. As to the kind of experiment: anti-coronavirus CPE inhibition assay. The data set is classed as cell-based. Particulars: read-out: EC50 HCoV-NL63 (CPE inhibition); LLC-MK2, MOI 0.01, 5 days, MTS. The procedure, abridged: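 LLC-MK2 cells (DMEM, 10% heat-inactivated FBS) seeded at 2 × 10^4/well for 24 h. Infected with HCoV-NL63 strain Amsterdam I at MOI 0.01 in 2% FBS medium; test compound in two-fold dilutions (0.195–50 μM) given 1 h post-infection. Incubated 5 days at 33 °C; MTS 3 h at 37 °C, A490. Means ± SD, three independent experiments.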

The subject of another data set is HCT-8 cells. Put plainly: toxicity after incubation for 5 days in HCT-8 cells. The format is cell-based. Particulars: read-out: Toxicity CC50 HCT-8; incubation for 5 days.
Data set [5] can be described thus: cell toxicity assay, CCK-8 kit. The data set is classed as cell-based. Particulars: human, HEK293T cells. The procedure, abridged: as §1
A short description of data set [6]: toxicity after incubation for 5 days in HCT-8 cells. The data set is classed as cell-based. Particulars: human, HCT-8 cells.
Where [7] appears, read: Betacoronavirus 1, OC43, HCT-8, 120 h.

Regarding `Nc1ncnc2c1c(I)cn2[C@@H]1O[C@H](CO)[C@@H](O)[C@H]1O` [5-Iodotubercidin], the “binding activity upon SARS-CoV-2 RdRp” value at SARS-CoV-2 RdRp [1] is given as “did not detect the binding activity”. Moreover, the “levels of plus-strand and minus-strand Gluc RNA” value on SARS-CoV-2 RdRp [2] is given as “even better than the Remdesivir”. In addition, the “inhibition ratio against SARS-CoV-2 RdRp” value on SARS-CoV-2 RdRp [3] is 85.69% and > 75%. The “TI (CC50/EC50)” value at SARS-CoV-2 RdRp [3] came out at 79.28. Besides, the results for the CC50 with HEK293T cells, with LLC-MK2 cells and in the data set with HCT-8 cells were 59.5 µM, 45.6 ± 5.15 µM and 46.9 ± 2.37 µM, respectively. Also, the EC50 with HCoV-OC43 (HCT-8, MOI 0.1, 5 days, MTS) came to 1.56 µM; with HCoV-NL63, 3.62 µM. The “Ratio (12 + 14/12)” value in data set [4] is listed as 1.89.

For `Nc1nc2c(ncn2[C@H]2C[C@H](O)[C@@H](CO)O2)c(=S)[nH]1` [6-Thio-dG, 6-Thio-20-Deoxyguanosine], at SARS-CoV-2 RdRp [3], the “inhibition ratio against SARS-CoV-2 RdRp” value was 75.19% and > 75%. In addition, the figures for the CC50 in the data set with HEK293T cells, with LLC-MK2 cells and in the data set on HCT-8 cells were more than 100 µM, 68 ± 7.03 µM and 63 ± 3.52 µM, respectively. For the same compound, the EC50 in the data set on HCoV-OC43 (HCT-8, MOI 0.1, 5 days, MTS) was found to be 6.5 µM; in the data set with HCoV-NL63, 9.53 µM. For the same compound, the “Ratio (12 + 14/12)” value in [4] turned out to be 8.04.

For `Nc1nc(F)nc2c1ncn2[C@@H]1O[C@H](COP(=O)(O)O)[C@@H](O)[C@@H]1O` [Fludarabine Phosphate], on SARS-CoV-2 RdRp [3], the “inhibition ratio against SARS-CoV-2 RdRp” value is 89.78% and > 75%; the “TI (CC50/EC50)” value is listed as 70.15. Besides, in [5], the CC50 at 24 h was found to be 65.2 µM. For the same compound, in the data set with HCoV-OC43 (setting [7]), the EC50 was found to be 3.11 µM. The “Ratio (12 + 14/12)” value in [4] is recorded as 7.19. Also, it took 37.5 ± 1.62 µM to reach half-maximal cytotoxicity in [6] (CC50 at 5 days).

As to `Nc1nc(F)nc2c1ncn2[C@@H]1O[C@H](CO)[C@@H](O)[C@@H]1O` [Fludarabine], at SARS-CoV-2 RdRp [3], the “inhibition ratio against SARS-CoV-2 RdRp” value is 88.71% and > 75%; the “TI (CC50/EC50)” value stood at 50.58. The compound also had a CC50 at 24 h in data set [5] of 53.6 µM. Further, the half-maximal effective concentration (EC50) in the data set with HCoV-OC43 (setting [7]) stood at 4.56 µM. In addition, the “Ratio (12 + 14/12)” value in data set [4] is recorded as 11.53. Half-maximal cytotoxicity in data set [6] (CC50 at 5 days) was put at 40.4 ± 8.16 µM.

Turning to `CCC(CC)COC(=O)[C@H](C)N[P@](=O)(OC[C@H]1O[C@@](C#N)(c2ccc3c(N)ncnn23)[C@H](O)[C@@H]1O)Oc1ccccc1` [Remdesivir], the “TI (CC50/EC50)” value at SARS-CoV-2 RdRp [3] is reported as more than 93.46. This compound yielded a CC50 at 24 h in [5] of more than 100 µM.
